Experimental data as given in ChEMBL document CHEMBL1121663, “(Acylaryloxy)acetic acid diuretics. 3. 2,3-Dihydro-5-acyl-2-benzofurancarboxylic acids, a new class of uricosuric diuretics” (1981).
Values joined by “and” are separate entries in the source; they are usually repeats but may differ in a detail not shown here. Equal entries are not always repeated.

Experiments:
Rattus norvegicus [1] = assay: Natriuretic activity in rats at 9 mg/kg of dosage; mequiv of Na; assay type: functional
How it was run: (§1)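 Rats housed three per metabolism cage received placebo vehicle or compound as a suspension in a final volume of 5.0 mL orally, with placebo groups run concurrently. Urine was collected over 0–5 h and analysed for Na+, K+ and Cl− by standard methods. Values are mequiv per cage, given as geometric means of three cages per dose level.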

Canis familiaris [2] = assay: Compound was tested for diuretic activity in dogs at 5 mg/kg dose after oral administration measured as microequivalent of K+/minute; assay type: functional, Canis lupus familiaris, Urine
How it was run: (§2)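 Oral dog test: water loading (250 mL po, then 500 mL 1 h later). One hour later bladders were emptied by catheter and compound or placebo given in gelatin capsules. Dogs were kept in metabolism cages. Voided urine plus catheterized bladder urine was pooled at 5 h, and Na+, K+ and Cl- were measured by standard methods. Geometric means are reported.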

Canis familiaris [3] = assay: Diuretic activity in dogs following 5 mg/kg i.v. administration.; assay type: functional, Canis lupus familiaris, Urine; conditions: route intravenous
Canis familiaris [4] = assay: Compound was tested for diuretic activity in dogs at 5 mg/kg dose after intravenous administration, activity is expressed as urine volume; 0.6/1.3; assay type: functional, Canis lupus familiaris
Pan troglodytes [5] = assay: Compound was tested for natriuretic activity in chimpanzee at 5 mg/kg dose activity is measured as microequivalent of Na+/minute; muequiv of Na+/min; assay type: functional
How it was run: (§3)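 Inulin iv gave GFR; urate and inulin clearances and Na+, K+, Cl- excretion were measured by AutoAnalyzer. Controls were three 20-min periods; compound was given orally in aqueous solution via nasal catheter. Response was the mean of eight 15-20 min periods, reported as treatment minus control from single experiments.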

[6] = Compound was tested for natriuretic activity in chimpanzee at 5 mg/kg dose activity is measured as ratio of clearance of urate / […]; Curate/Cinulin; assay type: functional; how it was run: as §3
Rattus norvegicus [7] = assay: Natriuretic activity in rats at 81 mg/kg of dosage; mequiv of Na; assay type: functional; how it was run: as §1
Rattus norvegicus [8] = assay: Natriuretic activity in rats at 3 mg/kg of dosage; mequiv of Na; assay type: functional; how it was run: as §1
Rattus norvegicus [9] = assay: Natriuretic activity in rats at 27 mg/kg of dosage; mequiv of Na; assay type: functional; how it was run: as §1
Canis familiaris [10] = assay: Compound was tested for diuretic activity in dogs at 5 mg/kg dose after oral administration measured as microequivalent of Na+/minute; assay type: functional, Canis lupus familiaris, Urine; how it was run: as §2
Canis familiaris [11] = assay: Compound was tested for diuretic activity in dogs at 5 mg/kg dose after oral administration measured as microequivalent of Cl-/minute; assay type: functional, Canis lupus familiaris, Urine; how it was run: as §2
Canis familiaris [12] = assay: Compound was tested for diuretic activity in dogs at 5 mg/kg dose after intravenous administration measured as microequivalent of Na+/minute; 12/166 (Control/Drug treated); assay type: functional, Canis lupus familiaris, Urine
Canis familiaris [13] = assay: Compound was tested for diuretic activity in dogs at 5 mg/kg dose after intravenous administration measured as microequivalent of K+/minute; 15/33 (Control/Drug treated); assay type: functional, Canis lupus familiaris, Urine
How it was run: (§4)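 Intravenous dog clearance study. A priming iv injection of 1.5 mL/kg isoosmotic pH 7.4 phosphate buffer (20 mg PO4/kg) was given first. This was followed by infusion of 3 mL/min pH 7.4 buffer containing 4% mannitol (6.9 mg PO4/min) throughout the experiment. Urinary Na+, K+ and Cl- were measured by standard methods. Each value is the mean of the two highest consecutive 15-min collections.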

Canis familiaris [14] = assay: Compound was tested for diuretic activity in dogs at 5 mg/kg dose after intravenous administration measured as microequivalent of Cl-/minute; 5/156 (Control/Drug treated); assay type: functional, Canis lupus familiaris, Urine; how it was run: as §4
Canis familiaris [15] = assay: Diuretic activity in dogs following 5 mg/kg oral administration.
Canis familiaris [16] = assay: Compound was tested for diuretic activity in dogs at 5 mg/kg dose after intravenous administration activity is measured as microequivalent of Cl-/minute (Control/Drug treated); assay type: functional, Canis lupus familiaris, Urine; conditions: in the assay text read “oral” for “intravenous”
Canis familiaris [17] = assay: Compound was tested for diuretic activity in dogs at 5 mg/kg dose after intravenous administration measured as microequivalent of K+/minute (Control/Drug treated); assay type: functional, Canis lupus familiaris, Urine; conditions: in the assay text read “oral” for “intravenous”
Canis familiaris [18] = assay: Compound was tested for diuretic activity in dogs at 5 mg/kg dose after oral administration measured as microequivalent of Na+/minute
Canis familiaris [19] = assay: Compound was tested for diuretic activity in dogs at 5 mg/kg dose after intravenous administration measured as microequivalent of Na+/minute; 5/95 (Control/Drug treated); assay type: functional, Canis lupus familiaris, Urine
Canis familiaris [20] = assay: Compound was tested for diuretic activity in dogs at 5 mg/kg dose after intravenous administration measured as microequivalent of K+/minute; 6/37 (Control/Drug treated); assay type: functional, Canis lupus familiaris, Urine; how it was run: as §4
Canis familiaris [21] = assay: Compound was tested for diuretic activity in dogs at 5 mg/kg dose after intravenous administration measured as microequivalent of Cl-/minute; 4/72 (Control/Drug treated); assay type: functional, Canis lupus familiaris, Urine; how it was run: as §4
Rattus norvegicus [22] = assay: Compound was tested for natriuretic activity in rats at 3 mg/kg of dosage; mequiv of Na+ x 100/cage; assay type: functional; how it was run: as §1
Canis familiaris [23] = assay: Compound was tested for diuretic activity in dogs at 5 mg/kg dose after intravenous administration, activity is expressed as urine volume; 1/2; assay type: functional, Canis lupus familiaris
Canis familiaris [24] = assay: Compound was tested for diuretic activity in dogs at 5 mg/kg dose after intravenous administration, activity is expressed as urine volume; 1/6; assay type: functional, Canis lupus familiaris
Pan troglodytes [25] = assay: Compound was tested for natriuretic activity in chimpanzee at 5 mg/kg dose activity is measured as microequivalent of Na+/m; muequiv of Na+/minute; assay type: functional; how it was run: as §3
Canis familiaris [26] = assay: Compound was tested for diuretic activity in dogs at 5 mg/kg dose after intravenous administration measured as microequivalent of Cl-/minute; 12/586 (Control/Drug treated); assay type: functional, Canis lupus familiaris, Urine; how it was run: as §4
Canis familiaris [27] = assay: Compound was tested for diuretic activity in dogs at 5 mg/kg dose after intravenous administration measured as microequivalent of K+/minute; 4/54 (Control/Drug treated); assay type: functional, Canis lupus familiaris, Urine; how it was run: as §4
Canis familiaris [28] = assay: Compound was tested for diuretic activity in dogs at 5 mg/kg dose after intravenous administration measured as microequivalent of Na+/minute; 52/264 (Control/Drug treated); assay type: functional, Canis lupus familiaris, Urine
Canis familiaris [29] = assay: Compound was tested for diuretic activity in dogs at 5 mg/kg dose after intravenous administration measured as microequivalent of K+/minute; 6/18 (Control/Drug treated); assay type: functional, Canis lupus familiaris, Urine; how it was run: as §4
Canis familiaris [30] = assay: Compound was tested for diuretic activity in dogs at 5 mg/kg dose after intravenous administration measured as microequivalent of Cl-/minute; 16/271 (Control/Drug treated); assay type: functional, Canis lupus familiaris, Urine; how it was run: as §4
Canis familiaris [31] = assay: Compound was tested for diuretic activity in dogs at 5 mg/kg dose after intravenous administration measured as microequivalent of Cl-/minute (Control/Drug treated); assay type: functional, Canis lupus familiaris, Urine; conditions: in the assay text read “oral” for “intravenous”
Canis familiaris [32] = assay: Compound was tested for diuretic activity in dogs at 5 mg/kg dose after oral administration, activity is expressed as urine volume
Canis familiaris [33] = assay: Compound was tested for diuretic activity in dogs at 5 mg/kg dose after intravenous administration measured as microequivalent of Cl-/minute; 6/70 (Control/Drug treated); assay type: functional, Canis lupus familiaris, Urine; how it was run: as §4
Canis familiaris [34] = assay: Compound was tested for diuretic activity in dogs at 5 mg/kg dose after intravenous administration measured as microequivalent of K+/minute; 10/18 (Control/Drug treated); assay type: functional, Canis lupus familiaris, Urine; how it was run: as §4
Canis familiaris [35] = assay: Compound was tested for diuretic activity in dogs at 5 mg/kg dose after intravenous administration measured as microequivalent of K+/minute; 6/36 (Control/Drug treated); assay type: functional, Canis lupus familiaris, Urine; how it was run: as §4
Canis familiaris [36] = assay: Compound was tested for diuretic activity in dogs at 5 mg/kg dose after intravenous administration measured as microequivalent of Na+/minute; 20/108 (Control/Drug treated); assay type: functional, Canis lupus familiaris, Urine
Canis familiaris [37] = assay: Compound was tested for diuretic activity in dogs at 5 mg/kg dose after intravenous administration measured as microequivalent of Cl-/minute; 5/102 (Control/Drug treated); assay type: functional, Canis lupus familiaris, Urine; how it was run: as §4
Canis familiaris [38] = assay: Compound was tested for diuretic activity in dogs at 5 mg/kg dose after intravenous administration measured as microequivalent of K+/minute; 9/46 (Control/Drug treated); assay type: functional, Canis lupus familiaris, Urine; how it was run: as §4
Canis familiaris [39] = assay: Compound was tested for diuretic activity in dogs at 5 mg/kg dose after intravenous administration measured as microequivalent of Cl-/minute; 2/612 (Control/Drug treated); assay type: functional, Canis lupus familiaris, Urine; how it was run: as §4
Rattus norvegicus [40] = assay: Compound was tested for natriuretic activity in rats at 27 mg/kg of dosage; assay type: functional; how it was run: as §1
Canis familiaris [41] = assay: Compound was tested for diuretic activity in dogs at 5 mg/kg dose after intravenous administration, activity is expressed as urine volume; 0.6/6; assay type: functional, Canis lupus familiaris
Canis familiaris [42] = assay: Compound was tested for diuretic activity in dogs at 5 mg/kg dose after intravenous administration measured as microequivalent of Na+/minute; 13/565 (Control/Drug treated); assay type: functional, Canis lupus familiaris, Urine

| SMILES | Oral activity (Rattus norvegicus [1]) | Oral activity (Pan troglodytes [5]) | Ratio [6] | Oral activity (Rattus norvegicus [7]) | Oral activity (Rattus norvegicus [8]) | Oral activity (Rattus norvegicus [9]) | Urine volume (Canis familiaris [15]) [mL] | Oral activity (Canis familiaris [2]) | Oral activity (Canis familiaris [10]) | Oral activity (Canis familiaris [11]) | also measured |
| --- | --- | --- | --- | --- | --- | --- | --- | --- | --- | --- | --- |
| O=C(c1cccs1)c1cc2c(c(Cl)c1Cl)OC(C(=O)O)C2 (stereo not given) | 191 | 1360 | 0.34 | 310 | 175 | 257 | – | – | – | – | Oral activity (Canis familiaris [2]; 5 mg/kg): 4.2 and 5.2; Urine volume (Canis familiaris [3]): 432 mL and 541 mL; Urine volume (Canis familiaris [4]): 0.6 mL/min; Oral activity (Canis familiaris [10]; 5 mg/kg): 18.7 and 37.7; Oral activity (Canis familiaris [11]; 5 mg/kg): 24.6 and 48.5 |
| NS(=O)(=O)c1cc2c(cc1Cl)NCNS2(=O)=O [HYDROCHLOROTHIAZIDE] | 112 | 144 | – | – | – | – | – | – | – | – | Na+ excretion (Canis familiaris [12]): 166 µequiv/min; K+ excretion (Canis familiaris [13]): 33 µequiv/min; Cl- excretion (Canis familiaris [14]): 156 µequiv/min |
| CCOC(=O)C1Cc2cc(C(=O)c3cccs3)c(Cl)c(Cl)c2O1 (stereo not given) | 87 | – | – | 167 | 76 | 128 | 166 | 1.6 | 7.7 | 8.7 | Oral activity (Canis familiaris [16]): 8.7; Oral activity (Canis familiaris [17]): 1.6; Oral activity (Canis familiaris [18]): 7.7 |
| Cc1c(C(=O)c2cccs2)cc2c(c1C)OC(C(=O)O)C2 (stereo not given) | 68 | – | – | 71 | – | 61 | – | – | – | – | Na+ excretion (Canis familiaris [19]): 95 µequiv/min; K+ excretion (Canis familiaris [20]): 37 µequiv/min; Cl- excretion (Canis familiaris [21]): 72 µequiv/min; Oral activity (Rattus norvegicus [22]): 29; Urine volume (Canis familiaris [23]): 1 mL/min |
| O=C(O)C1Cc2cc(C(O)c3cccs3)c(Cl)c(Cl)c2O1 (stereo not given) | 40 | – | 0.15 | 180 | 25 | 80 | – | – | – | – | Urine volume (Canis familiaris [24]): 1 mL/min; Oral activity (Pan troglodytes [25]): 550; Cl- excretion (Canis familiaris [26]): 586 µequiv/min; K+ excretion (Canis familiaris [27]): 54 µequiv/min |
| O=C(O)C1Cc2cc(S(=O)(=O)c3cccs3)c(Cl)c(Cl)c2O1 (stereo not given) | 19 | – | – | 65 | 10 | 44 | 246 | 1.4 | 7.6 | 9.1 | Na+ excretion (Canis familiaris [28]): 264 µequiv/min; K+ excretion (Canis familiaris [29]): 18 µequiv/min; Cl- excretion (Canis familiaris [30]): 271 µequiv/min |
| O=CC1Cc2cc(C(=O)c3cccs3)c(Cl)c(Cl)c2O1 (stereo not given) | 84 | – | – | 144 | 74 | 107 | 337 | 3.1 | 16.3 | 21.6 | Oral activity (Canis familiaris [31]): 21.6; Oral activity (Canis familiaris [17]): 3.1; Oral activity (Canis familiaris [32]): 337 mL; Oral activity (Canis familiaris [18]): 16.3 |
| COc1ccc(C(=O)c2cc3c(c(Cl)c2Cl)OC(C(=O)O)C3)cc1 (stereo not given) | 96 | – | – | 194 | 40 | 129 | 307 | 2.9 | 14.4 | 17.8 | Cl- excretion (Canis familiaris [33]): 70 µequiv/min; K+ excretion (Canis familiaris [34]): 18 µequiv/min |
| O=C(Cc1ccccc1)c1cc2c(c(Cl)c1Cl)OC(C(=O)O)C2 (stereo not given) | 80 | 513 | 0.315 | 173 | 25 | 126 | – | – | – | – | K+ excretion (Canis familiaris [35]): 36 µequiv/min; Na+ excretion (Canis familiaris [36]): 108 µequiv/min; Cl- excretion (Canis familiaris [37]): 102 µequiv/min |
| O=C(O)C1Cc2cc(Cc3cccs3)c(Cl)c(Cl)c2O1 (stereo not given) | 19 | 206 | 0.185 | 21 | 7 | – | 433 | 7.4 | 30.1 | 40.6 | K+ excretion (Canis familiaris [38]): 46 µequiv/min; Cl- excretion (Canis familiaris [39]): 612 µequiv/min; Oral activity (Rattus norvegicus [40]): 19; Urine volume (Canis familiaris [41]): 0.6 mL/min; Na+ excretion (Canis familiaris [42]): 565 µequiv/min |
